Results taken from ChEMBL document CHEMBL1944515 (J Med Chem, 2012).
Activity calls are given as the source filed them. The rule behind the calls is not given here.

Key:
HeLa [1] = assay: Induction of apoptosis in human HeLa cells assessed as decrease in XIAP protein expression at 50 to 100 nM after 24 to 48 hrs by Western blot analysis; format: functional, cell-based
Summary of the method: (§1)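 HeLa cells were treated for 24 or 48 h, washed in ice-cold PBS and lysed on ice for 30 min; lysates were spun at 15000g, 4 °C. 20 μg protein per lane on SDS-PAGE (7.5–15%), then PVDF. Blocked overnight at 4 °C, primary antibodies 2 h at room temperature, peroxidase secondary 60 min, ECL detection. Blots were reprobed for β-actin as loading control.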

HeLa [2] = assay: Induction of apoptosis in human HeLa cells assessed as increase in annexin-V positive apoptotic cells at 50 to 100 nM by FITC conjugated annexin-V/PI staining-based flow cytometry; format: functional, cell-based; conditions: TDE = time-dependent effect
Summary of the method: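 Flow cytometry of HeLa cells after 24 or 48 h exposure, double-stained with annexin-V-FITC and propidium iodide. Excitation at 488 nm, emission at 525 nm (FITC) and 585 nm (PI). Quadrants scored as live, early apoptotic, late apoptotic or necrotic cells.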

A549 = assay: Resistance ratio of IC50 for human A549-T12 cells to IC50 for human A549 cells; format: functional
HeLa [3] = assay: Induction of cell cycle arrest in human HeLa cells assessed as increase in cyclin B1 expression at 50 to 100 nM after 24 to 48 hrs by Western blot analysis; format: functional, cell-based; summary of the method: as §1
HT-29 = assay: Anticancer activity against human HT-29 cells xenografted in BALB/c nude mouse assessed as tumor growth inhibition at 100 mg/kg, ip administered on days 0,2 and 4 relative to vehicle treated control; format: functional; conditions: HT-29, ip, route intraperitoneal, read-out: TGI
Summary of the method: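 HT-29 cells in log phase, suspended at 1 × 10^7 cells/mL in serum-free RPMI 1640, were inoculated (0.2 mL) into dorsal hypodermis of nude mice. At ~300 mm3, 18 mice were randomised to vehicle or two treatment groups (six per group). Dosing was 100 mg/kg ip in DMSO (0.01 mL/g) on days 0, 2 and 4. Caliper tumour volume V = LW²/2 and body weight were tracked versus vehicle.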

In the case of CCOc1ccc(-c2nnnn2-c2cc(OC)c(OC)c(OC)c2)cc1, the Activity (HeLa [1]) is reported as “Active”, the Activity (HeLa [2]) is reported as “tde” and the “Ratio IC50” value (A549) is reported as 1. For the same molecule, the Activity (HeLa [3]) was “Active” and the inhibition in vivo at 100 mg/kg (HT-29) was 66%.
